# From ChEMBL document CHEMBL4765317, “Novel bacterial topoisomerase inhibitors derived from isomannide” (Eur J Med Chem, 2020)
# What was measured:
# Staphylococcus aureus [1] = test: Antibacterial activity against Staphylococcus aureus ATCC 29213 assessed as reduction in bacterial growth by CLSI based broth microdilution method; format: functional
# Staphylococcus aureus [2] = test: Antibacterial activity against methicillin-resistant Staphylococcus aureus DRL-3161 assessed as reduction in bacterial growth by CLSI based broth microdilution method; format: functional
# Streptococcus pyogenes = test: Antibacterial activity against Streptococcus pyogenes LSI-1235 assessed as reduction in bacterial growth by CLSI based broth microdilution method; format: functional
# Streptococcus pneumoniae [3] = test: Antibacterial activity against penicillin-susceptible Streptococcus pneumoniae LSI-4234 assessed as reduction in bacterial growth by CLSI based broth microdilution method; format: functional
# Streptococcus pneumoniae [4] = test: Antibacterial activity against penicillin-resistant Streptococcus pneumoniae LSI-4246 assessed as reduction in bacterial growth by CLSI based broth microdilution method; format: functional
# Enterococcus faecium = test: Antibacterial activity against Vancomycin-susceptible Enterococcus faecium DRL-4193 assessed as reduction in bacterial growth by CLSI based broth microdilution method; format: functional
# Enterococcus faecalis = test: Antibacterial activity against Enterococcus faecalis ATCC 29212 assessed as reduction in bacterial growth by CLSI based broth microdilution method; format: functional
# Staphylococcus aureus [5] = test: Antibacterial activity against Fluoroquinolone-resistant Staphylococcus aureus assessed as reduction in bacterial growth by CLSI based broth microdilution method; format: functional
# Staphylococcus aureus [6] = test: Potency index, ratio of MIC90 of ciprofloxacin to MIC90 of compound for antibacterial activity against Fluoroquinolone-resistant Staphylococcus aureus assessed as reduction in bacterial growth by CLSI based broth microdilution method; format: functional
# Nav1.5 (late current) [7] = target: T1, Nav1.5 (late current) (Homo sapiens, UniProt Q14524); test: Inhibition of recombinant human Nav1.5 late expressed in human HEK293 cells late at 3 uM in presence of ATXII by automated Qpatch clamp assay relative to control; format: ADME, cell-based; conditions: HEK293 cells expressing recombinant human Nav1.5
# How it was run: (§1)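 Part of an eight-assay CiPA panel run on a QPatch HT automated patch clamp at 3, 30 and 100 µM, in duplicate. The test compound came from a 30 mM DMSO stock. Data were filtered for seal quality, seal drop and current amplitude, and reported as mean percent inhibition.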
# Nav1.5 (late current) [8] = target: T1, Nav1.5 (late current); test: Inhibition of recombinant human Nav1.5 late expressed in human HEK293 cells at 30 uM in presence of ATXII by automated Qpatch clamp assay relative to control; format: ADME, cell-based; conditions: HEK293 cells expressing recombinant human Nav1.5; how it was run: as §1
# Nav1.5 (late current) [9] = target: T1, Nav1.5 (late current); test: Inhibition of recombinant human Nav1.5 late expressed in human HEK293 cells at 100 uM in presence of ATXII by automated Qpatch clamp assay relative to control; format: ADME, cell-based; conditions: HEK293 cells expressing recombinant human Nav1.5; how it was run: as §1
# [10] = target: T2, Sodium channel protein type 5 subunit alpha (Homo sapiens, UniProt Q14524); test: Activation of recombinant human Nav1.5 late expressed in human HEK293 cells assessed as activation of late current at 3 uM by automated Qpatch clamp assay relative to control; format: ADME, cell-based; conditions: hek293, 3 µM
# How it was run: (§2)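 Part of an eight-assay CiPA panel run in duplicate on an automated QPatch HT patch-clamp system at 3, 30 and 100 µM. Test compound came from a 30 mM DMSO stock. Records were filtered for seal quality, seal drop and current amplitude, and mean percent values are reported.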
# [11] = target: T2, Sodium channel protein type 5 subunit alpha; test: Activation of recombinant human Nav1.5 late expressed in human HEK293 cells assessed as activation of late current at 30 uM by automated Qpatch clamp assay relative to control; format: ADME, cell-based; conditions: hek293, 30 µM; how it was run: as §2
# [12] = target: T2, Sodium channel protein type 5 subunit alpha; test: Activation of recombinant human Nav1.5 late expressed in human HEK293 cells assessed as activation of late current at 100 uM by automated Qpatch clamp assay relative to control; format: ADME, cell-based; conditions: hek293, 100 µM
# How it was run: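 Part of an eight-assay CiPA cardiac ion channel panel run in duplicate on a QPatch HT automated patch-clamp system. Compound was prepared as a 30 mM DMSO stock and tested at 3, 30 and 100 µM. Recordings were filtered for seal quality, seal drop and current amplitude, and results are reported as mean percent values.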
# [13] = target: Histamine H2 receptor (Homo sapiens) (UniProt P25021); test: Inhibition of recombinant human full length histamine H2 receptor expressed in CHO-K1 cells using [125I] Aminopotentidine as […] at 100 uM incubated for 120 mins by scintillation counting method relative to control; format: cell-based
# How it was run: (§3)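 Off-target screen against a panel of 44 receptors, enzymes and transporters, run in duplicate at a single 100 µM concentration. Results are given as % inhibition. No concentration-response follow-up was done.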
# [14] = target: Sodium-dependent noradrenaline transporter (Homo sapiens) (UniProt P23975); test: Inhibition of recombinant human full length Norepinephrine transporter expressed in dog MDCK cells at 100 uM in presence of [125I]-RTI-55 incubated for 180 mins by scintillation counting method relative to control; format: cell-based; conditions: CHO-K1; how it was run: as §3
# [15] = target: Sodium channel protein type 2 subunit alpha (Homo sapiens) (UniProt Q99250); test: Inhibition of recombinant human full length Nav1.2 expressed in CHO-K1 cells at 100 uM by manual patch clamp assay relative to control; format: cell-based; how it was run: as §3
# [16] = target: 5-hydroxytryptamine receptor 2B (Homo sapiens) (UniProt P41595); test: Inhibition of recombinant human full length 5HT2B expressed in CHO-K1 cells at 100 uM incubated for 30 mins by TR-FRET assay relative to control; format: cell-based; how it was run: as §3
# [17] = Cytotoxicity against human HepaRG assessed as reduction in cell viability at 0.01 uM incubated for 24 hrs by Cell-Titer Glo assay; format: cell-based; conditions: HepaRG cells, read-out: INH
# How it was run: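 ATP-based viability read-out in HepaRG cells over a five-point concentration series (0.01, 0.1, 1, 10, 100 µM). Results are given as % cytotoxicity at each concentration.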
# [18] = Permeability across basolateral to apical side in human Caco2 cells at 10 uM by LC-MS/MS analysis; format: ADME, cell-based; conditions: Caco-2, read-out: permeability
# [19] = Metabolic stability in mouse liver microsomes assessed as half life at 10 uM incubated for 5 mins followed by NADPH addition and measured upto 60 mins by LC-MS analysis; format: ADME, Microsome; conditions: time 65 min
# CYP2B6 = CYP2B6 (Homo sapiens, UniProt P20813); test: Inhibition of human liver microsome CYP2B6 at 10 uM in presence of NADPH incubated for 10 to 30 mins by LC-MS-MS analysis; format: ADME; conditions: human liver microsomes, time 10-30 min
# CYP2C9 = CYP2C9 (Homo sapiens, UniProt P11712); test: Inhibition of human liver microsome CYP2C9 at 10 uM in presence of NADPH incubated for 10 to 30 mins by LC-MS-MS analysis; format: ADME; conditions: human liver microsomes, time 10-30 min
# CYP2C19 = CYP2C19 (Homo sapiens, UniProt P33261); test: Inhibition of human liver microsome CYP2C19 at 10 uM in presence of NADPH incubated for 10 to 30 mins by LC-MS-MS analysis; format: ADME; conditions: human liver microsomes, time 10-30 min
# CYP2D6 = CYP2D6 (Homo sapiens, UniProt P10635); test: Inhibition of human liver microsome CYP2D6 at 10 uM in presence of NADPH incubated for 10 to 30 mins by LC-MS-MS analysis; format: ADME; conditions: human liver microsomes, time 10-30 min
# Cytochrome P450 3A4 = Cytochrome P450 3A4 (Homo sapiens, UniProt P08684); test: Inhibition of human liver microsome CYP3A4 in presence of NADPH incubated for 10 to 30 mins by LC-MS-MS analysis; format: ADME, microsomes
# [20] = Inhibition of Staphylococcus aureus DNA gyrase using relaxed pBR322 DNA as substrate incubated for 30 mins by agarose gel electrophoresis method
# T2 sequence (Q14524 whole entry): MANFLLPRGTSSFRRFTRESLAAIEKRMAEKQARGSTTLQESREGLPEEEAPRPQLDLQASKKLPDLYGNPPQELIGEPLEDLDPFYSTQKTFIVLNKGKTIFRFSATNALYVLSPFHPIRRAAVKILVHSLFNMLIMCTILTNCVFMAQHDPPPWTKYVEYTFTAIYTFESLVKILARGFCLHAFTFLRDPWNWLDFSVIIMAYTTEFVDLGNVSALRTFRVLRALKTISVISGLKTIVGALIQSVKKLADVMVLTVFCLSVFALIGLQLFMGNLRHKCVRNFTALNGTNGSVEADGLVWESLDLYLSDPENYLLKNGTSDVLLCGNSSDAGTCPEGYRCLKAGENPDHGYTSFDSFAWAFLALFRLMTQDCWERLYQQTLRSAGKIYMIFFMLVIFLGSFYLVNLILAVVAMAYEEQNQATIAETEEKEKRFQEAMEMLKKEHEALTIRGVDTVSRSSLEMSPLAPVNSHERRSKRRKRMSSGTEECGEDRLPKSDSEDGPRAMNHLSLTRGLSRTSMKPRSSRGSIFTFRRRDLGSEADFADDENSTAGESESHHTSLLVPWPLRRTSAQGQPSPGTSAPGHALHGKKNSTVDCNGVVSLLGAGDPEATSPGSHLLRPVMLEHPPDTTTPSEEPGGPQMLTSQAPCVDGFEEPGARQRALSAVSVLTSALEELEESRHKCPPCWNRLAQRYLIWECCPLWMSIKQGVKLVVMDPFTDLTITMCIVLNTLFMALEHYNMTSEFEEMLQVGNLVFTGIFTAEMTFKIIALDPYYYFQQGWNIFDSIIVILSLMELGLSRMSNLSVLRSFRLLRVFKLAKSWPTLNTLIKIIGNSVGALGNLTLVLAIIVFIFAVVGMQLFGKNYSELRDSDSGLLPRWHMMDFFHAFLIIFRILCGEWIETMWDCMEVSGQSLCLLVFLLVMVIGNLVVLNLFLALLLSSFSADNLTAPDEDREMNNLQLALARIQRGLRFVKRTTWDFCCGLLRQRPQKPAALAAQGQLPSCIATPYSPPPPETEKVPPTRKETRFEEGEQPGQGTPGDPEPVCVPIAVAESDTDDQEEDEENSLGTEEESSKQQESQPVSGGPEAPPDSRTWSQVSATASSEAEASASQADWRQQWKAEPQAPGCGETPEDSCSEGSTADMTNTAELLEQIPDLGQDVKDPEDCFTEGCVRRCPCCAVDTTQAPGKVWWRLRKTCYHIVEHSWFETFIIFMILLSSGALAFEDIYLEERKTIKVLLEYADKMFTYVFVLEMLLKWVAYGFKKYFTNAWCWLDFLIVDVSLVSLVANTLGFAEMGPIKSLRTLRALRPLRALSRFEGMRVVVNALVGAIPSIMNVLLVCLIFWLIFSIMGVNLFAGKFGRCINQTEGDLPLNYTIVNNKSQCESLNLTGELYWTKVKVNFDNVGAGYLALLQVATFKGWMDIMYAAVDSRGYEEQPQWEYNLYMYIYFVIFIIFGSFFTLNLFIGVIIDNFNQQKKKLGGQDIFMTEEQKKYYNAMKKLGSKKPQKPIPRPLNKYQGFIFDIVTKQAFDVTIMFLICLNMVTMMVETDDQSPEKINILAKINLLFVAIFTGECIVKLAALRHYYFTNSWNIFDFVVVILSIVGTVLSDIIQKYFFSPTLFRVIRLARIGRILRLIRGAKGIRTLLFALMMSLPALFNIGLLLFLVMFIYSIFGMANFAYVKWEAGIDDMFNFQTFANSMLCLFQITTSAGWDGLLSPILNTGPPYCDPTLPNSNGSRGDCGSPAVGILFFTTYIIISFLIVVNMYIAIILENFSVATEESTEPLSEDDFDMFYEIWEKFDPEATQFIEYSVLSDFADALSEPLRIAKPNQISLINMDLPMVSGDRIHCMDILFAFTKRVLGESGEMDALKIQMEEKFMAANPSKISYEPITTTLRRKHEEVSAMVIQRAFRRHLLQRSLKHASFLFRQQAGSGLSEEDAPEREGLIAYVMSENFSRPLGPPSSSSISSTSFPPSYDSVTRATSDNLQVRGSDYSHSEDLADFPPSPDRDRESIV
# T1 sequence (Q14524 whole entry): as above
# Sequence of CYP2C19 (P33261 whole entry): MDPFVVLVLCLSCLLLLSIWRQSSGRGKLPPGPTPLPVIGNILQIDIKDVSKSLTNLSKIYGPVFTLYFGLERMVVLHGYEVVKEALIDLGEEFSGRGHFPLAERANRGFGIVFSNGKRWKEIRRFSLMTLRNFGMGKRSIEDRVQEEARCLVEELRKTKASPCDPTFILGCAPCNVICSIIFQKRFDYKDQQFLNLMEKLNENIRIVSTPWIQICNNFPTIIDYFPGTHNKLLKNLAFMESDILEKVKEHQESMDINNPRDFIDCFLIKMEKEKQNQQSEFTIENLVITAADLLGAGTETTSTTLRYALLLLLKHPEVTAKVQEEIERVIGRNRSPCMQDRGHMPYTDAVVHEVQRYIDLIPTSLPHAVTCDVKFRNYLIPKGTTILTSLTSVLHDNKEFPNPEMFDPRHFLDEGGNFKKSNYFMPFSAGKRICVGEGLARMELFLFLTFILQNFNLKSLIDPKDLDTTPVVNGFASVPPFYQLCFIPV
# Sequence of CYP2C9 (P11712 whole entry): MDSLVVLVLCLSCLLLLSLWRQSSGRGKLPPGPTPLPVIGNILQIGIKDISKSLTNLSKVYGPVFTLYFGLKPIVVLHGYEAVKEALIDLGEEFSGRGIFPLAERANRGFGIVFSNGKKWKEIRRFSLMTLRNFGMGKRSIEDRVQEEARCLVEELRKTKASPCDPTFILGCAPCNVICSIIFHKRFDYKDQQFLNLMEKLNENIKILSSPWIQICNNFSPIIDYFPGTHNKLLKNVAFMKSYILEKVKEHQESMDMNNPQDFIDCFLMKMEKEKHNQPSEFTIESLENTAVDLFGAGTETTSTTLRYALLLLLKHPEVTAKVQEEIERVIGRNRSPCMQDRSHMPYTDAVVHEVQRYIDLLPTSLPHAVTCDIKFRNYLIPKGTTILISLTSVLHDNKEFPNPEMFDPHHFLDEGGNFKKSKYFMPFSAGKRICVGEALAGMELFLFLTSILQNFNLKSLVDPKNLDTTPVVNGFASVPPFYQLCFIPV
smiles,measurement,setting,value
COc1ccc2ncc(F)c(CC[C@@]3(O)CO[C@@H]4[C@@H](NCc5cc6c(cn5)OCCO6)CO[C@@H]43)c2n1,MIC,Staphylococcus aureus [1],1 µg/mL
same,MIC,Staphylococcus aureus [2],1 µg/mL
same,MIC,Streptococcus pyogenes,≤ 0.12 µg/mL
same,MIC,Streptococcus pneumoniae [3],≤ 0.12 µg/mL
same,MIC,Streptococcus pneumoniae [4],≤ 0.12 µg/mL
same,MIC,Enterococcus faecium,2 µg/mL
same,MIC,Enterococcus faecalis,2 µg/mL
same,MIC90,Staphylococcus aureus [5],2 µg/mL
same,Ratio,Staphylococcus aureus [6],16
same,inhibition at 3 µM,Nav1.5 (late current) [7],4.3%
same,inhibition at 30 µM,Nav1.5 (late current) [8],19.1%
same,inhibition at 100 µM,Nav1.5 (late current) [9],50.9%
same,Activity,[10],3.4%
same,Activity,[11],7.7%
same,Activity,[12],17%
same,inhibition,[13],51%
same,inhibition,[14],68%
same,inhibition,[15],78%
same,inhibition,[16],95%
same,"cytotoxicity at 24 h, 0.01 µM",[17],6%
same,Papp B→A at 10 µM,[18],85.3 ×10⁻⁶ cm/s
same,half-life at 10 µM,[19],3 min
same,inhibition at 10 µM,CYP2B6,< 50%
same,inhibition at 10 µM,CYP2C9,< 50%
same,inhibition at 10 µM,CYP2C19,< 50%
same,inhibition at 10 µM,CYP2D6,< 50%
same,IC50,Cytochrome P450 3A4,> 10 µM
same,IC50,[20],0.53 µM
